Results on 37 sequences are retold here after the array DNA melting data of Ke et al. (doi:10.1101/2024.01.08.574731).

Data set [1] is described as follows: folding enthalpy; higher = less favourable; fluorescence melt of hairpins on a sequencing array, two-state fit. To be noted: sodium 0.088 M. An outline of the steps: (§1)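 With Cy3 and quencher oligos annealed, library hairpins on a sequenced MiSeq flow cell were imaged for Cy3 fluorescence in 50 mM Na-HEPES pH 8.0, 25 mM NaCl, in 2.5 °C steps up to 60 °C. Melting temperature and folding enthalpy were derived from bootstrapped two-state fits of signals normalised to pre-quench Cy3 and to control constructs. Four replicates were combined by inverse variance, with fitted temperatures raised by 9.35 °C to match UV melts.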

A short description of data set [2]: melting temperature; fluorescence melt of hairpins on a sequencing array, two-state fit, raised by 9.35 °C to match UV melts. As to conditions: sodium 0.088 M. An outline of the steps: as §1

As to GATCAGGTGCCTGATC ((((((....)))))), in data set [1], the folding enthalpy is -155 kJ/mol. Further, the Tm in data set [2] stood at 51.6 °C.

As to GTACGACCGAAAGGTTAC (((..(((....)))))), the folding enthalpy in data set [1] was -37.3 kJ/mol. The Tm in data set [2] was 19.8 °C.

On to GGGTCCGAAAGGAGGCCC ((((((....)))..))), for which the folding enthalpy in data set [1] is -78.3 kJ/mol. Moreover, the Tm in data set [2] is 50.3 °C.

Turning to GGTCTCGGAAACGAGATC (.(((((....))))).), in data set [1], the folding enthalpy was -160 kJ/mol. For the same sequence, the Tm in data set [2] is 52.1 °C.

In the case of GCATGGGGAAACCTGTGC (((..((....))..))), the folding enthalpy in data set [1] was -127 kJ/mol. The Tm in data set [2] stood at 44.3 °C.

As to GATCGGAGTACCGATC ((((((....)))))), the folding enthalpy in data set [1] was -158 kJ/mol. In data set [2], the Tm amounted to 57.5 °C.

On to GGATACGAAAGTAAGTCC ((((((....)))..))), for which the folding enthalpy in data set [1] is -37.9 kJ/mol. Besides, the Tm in data set [2] came to 22.2 °C.

As for GATCAAAACTTTGATC ((((((....)))))), the folding enthalpy in data set [1] is -150 kJ/mol. Further, the Tm in data set [2] came to 46.6 °C.

Consider GCTTAGCGAAAGCCACGC ((.(.((....)).).)), for which the folding enthalpy in data set [1] was -35.8 kJ/mol. For the same sequence, the Tm in data set [2] was 22.5 °C.

Turning to GATCTCGACGGAGATC ((((((....)))))), the folding enthalpy in data set [1] was -203 kJ/mol. Further, the Tm in data set [2] was 54.3 °C.

On to GCAACCGAAAGGTGATGC ((((((....)))..))), for which, in data set [1], the folding enthalpy was -77.4 kJ/mol. Moreover, the Tm in data set [2] is 43.2 °C.

Regarding GATCTGCTGTCAGATC ((((((....)))))), the folding enthalpy in data set [1] was -135 kJ/mol. Besides, the Tm in data set [2] came out at 51.6 °C.

Take GCTCGCGGAAACGTGGGC ((.(.((....)).).)): in data set [1], the folding enthalpy is -142 kJ/mol. The Tm in data set [2] was 50.2 °C.

Take GTGATCTCGAAAGAGCAC (((..(((....)))))): in data set [1], the folding enthalpy was -108 kJ/mol. In addition, in data set [2], the Tm amounted to 45.5 °C.

With GATCGACCAATCGATC ((((((....)))))), in data set [1], the folding enthalpy is -143 kJ/mol. The Tm in data set [2] turned out to be 49 °C.

As for GCCCGATCGAAAGATGGC (((..(((....)))))), the folding enthalpy in data set [1] was -99 kJ/mol. In addition, the Tm in data set [2] came out at 40.2 °C.

For the sequence GCGCCAGGAAACCGGCGC (((((.(....).))))), in data set [1], the folding enthalpy was -95.4 kJ/mol. Further, the Tm in data set [2] is 69.1 °C.

With TCAGGGAAACCTGA (((((....))))), the folding enthalpy in data set [1] is -95.3 kJ/mol. Besides, the Tm in data set [2] amounted to 41.8 °C.

Consider GTGATTACGAAAGTACAC (((..(((....)))))), for which, in data set [1], the folding enthalpy was -42.1 kJ/mol. Besides, the Tm in data set [2] was 27.8 °C.

As to GAGCACGAAAGTGATCTC ((((((....)))..))), the folding enthalpy in data set [1] is -99.3 kJ/mol. Moreover, the Tm in data set [2] is 57.1 °C.

For GAAGCCGAAAGGCACTTC ((((((....)))..))), the folding enthalpy in data set [1] is -50 kJ/mol. Besides, the Tm in data set [2] was 42.4 °C.

As for GATCGGCCCGCCGATC ((((((....)))))), the folding enthalpy in data set [1] was -184 kJ/mol. Further, in data set [2], the Tm is 68.3 °C.

On to GAGATCGGAAACGATTTC ((.((((....)))).)), for which the folding enthalpy in data set [1] was -112 kJ/mol. For the same sequence, the Tm in data set [2] was 42.3 °C.

GAAGCACGAAAGTGTTC (((.(((....)))))): the folding enthalpy in data set [1] is -56.1 kJ/mol. Further, the Tm in data set [2] turned out to be 36.1 °C.

Take GATCTCGGATGAGATC ((((((....)))))): in data set [1], the folding enthalpy is -141 kJ/mol. For the same sequence, the Tm in data set [2] came to 57 °C.

GATCAATAGGTTGATC ((((((....)))))): the folding enthalpy in data set [1] was -143 kJ/mol. Further, in data set [2], the Tm is 45.1 °C.

With GGTAATGAAAATTACC ((((((....)))))), in data set [1], the folding enthalpy is -135 kJ/mol. Besides, the Tm in data set [2] is 48.4 °C.

GATCGCAGGAGCGATC ((((((....)))))): the folding enthalpy in data set [1] is -111 kJ/mol. For the same sequence, in data set [2], the Tm was 68.3 °C.

On to GATCGGGGAAACCCAATC (((.(((....))).))), for which the folding enthalpy in data set [1] is -87.1 kJ/mol. Also, the Tm in data set [2] turned out to be 32.8 °C.

On to GAGGACGAAAGTCACTC ((((((....))).))), for which, in data set [1], the folding enthalpy was -75.1 kJ/mol. For the same sequence, the Tm in data set [2] is 43.1 °C.

As to GATCGCTTAGGCGATC ((((((....)))))), the folding enthalpy in data set [1] was -134 kJ/mol. In addition, the Tm in data set [2] came to 68.6 °C.

As to GGTCACCGAAAGGTACC (((.(((....)))))), the folding enthalpy in data set [1] is -82.3 kJ/mol. In addition, the Tm in data set [2] worked out at 47.1 °C.

With GTATAGGGAAACCTGTAC (((.(((....))).))), the folding enthalpy in data set [1] is -127 kJ/mol. Besides, the Tm in data set [2] came out at 39.2 °C.

Consider GATCAACCCCTTGATC ((((((....)))))), for which the folding enthalpy in data set [1] is -147 kJ/mol. In addition, the Tm in data set [2] was determined as 45.5 °C.

Regarding GCCGCCGAAAGGCTGGGC ((((((....)))..))), the folding enthalpy in data set [1] was -85.2 kJ/mol. Further, the Tm in data set [2] came to 64.8 °C.

Regarding CGTTACGGAAACGTCACG (((.(((....))).))), the folding enthalpy in data set [1] was -98.5 kJ/mol. Besides, in data set [2], the Tm worked out at 44.5 °C.

Take GTTACCGAAAGGTTGAAC ((((((....)))..))): the folding enthalpy in data set [1] is -53.6 kJ/mol. In addition, the Tm in data set [2] was found to be 29.2 °C.
